In assay [1] the target is T1, human VAChT (Homo sapiens, UniProt Q16572).
T1 sequence (Q16572 1-532): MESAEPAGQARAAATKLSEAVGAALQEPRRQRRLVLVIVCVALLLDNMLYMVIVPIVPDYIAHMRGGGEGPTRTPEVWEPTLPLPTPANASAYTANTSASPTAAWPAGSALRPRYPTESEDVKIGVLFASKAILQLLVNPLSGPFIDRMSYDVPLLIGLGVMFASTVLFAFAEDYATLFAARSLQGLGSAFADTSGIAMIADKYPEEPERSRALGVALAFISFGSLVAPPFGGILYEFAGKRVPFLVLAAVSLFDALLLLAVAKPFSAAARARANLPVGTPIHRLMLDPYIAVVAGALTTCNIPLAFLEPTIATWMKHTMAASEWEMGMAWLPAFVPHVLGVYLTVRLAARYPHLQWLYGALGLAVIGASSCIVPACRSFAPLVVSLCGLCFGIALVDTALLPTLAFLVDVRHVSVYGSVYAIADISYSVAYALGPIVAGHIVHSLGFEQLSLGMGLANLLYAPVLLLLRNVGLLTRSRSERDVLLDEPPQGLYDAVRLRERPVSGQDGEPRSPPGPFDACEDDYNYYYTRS
As to conditions: read-out: Ki VAChT, mean ± SEM, cited from earlier work.

Assay [2] concerns σ1 receptor. The following applies: selectivity ratio, cited from earlier work.
For assay [3], the target named is σ1 receptor (Cavia porcellus, UniProt Q60492). As to conditions: read-out: Ki σ1, mean ± SEM, cited from earlier work.
Assay [4] deals with T2, σ2 receptor (Rattus norvegicus, UniProt Q5U3Y7).
T2 sequence (Q5U3Y7 1-176): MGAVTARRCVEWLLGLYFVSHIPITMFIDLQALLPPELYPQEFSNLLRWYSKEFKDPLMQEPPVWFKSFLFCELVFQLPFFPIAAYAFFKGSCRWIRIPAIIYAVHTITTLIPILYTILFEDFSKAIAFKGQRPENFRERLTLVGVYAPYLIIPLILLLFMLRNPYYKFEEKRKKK
As to conditions: read-out: Ki σ2, mean ± SEM, cited from earlier work.

The test system of assay [5] is σ2 receptor. The following applies: selectivity ratio, cited from earlier work.
Assay [6] has as its target T1, human VAChT. As to the kind of experiment: VAChT competitive binding, displacement of. A digest of the protocol:
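Postnuclear supernatant (200 µg) from PC12A123.7 cells expressing human VAChT, incubated with (−)-[3H]vesamicol and test compound (0.1–10,000 nM, 10-fold steps) in 110 mM potassium tartrate, 20 mM HEPES pH 7.4, 1 mM DTT, 0.02% sodium azide, 22 °C, 24 h. Duplicate filtration on PEI-coated GF/F filters, buffer washes, scintillation counting. Ki from rectangular hyperbola fit of averaged data; ≥2 independent assays.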

Read-outs that look alike come from different tables or passages of the source.

Sequence of σ1 receptor (Cavia porcellus, UniProt Q60492) (Q60492 whole entry): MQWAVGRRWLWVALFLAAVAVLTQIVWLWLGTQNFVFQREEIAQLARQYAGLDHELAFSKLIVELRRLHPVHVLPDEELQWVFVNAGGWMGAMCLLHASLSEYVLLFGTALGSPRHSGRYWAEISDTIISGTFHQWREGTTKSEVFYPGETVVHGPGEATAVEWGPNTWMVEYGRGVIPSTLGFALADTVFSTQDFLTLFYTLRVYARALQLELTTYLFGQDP

What is called Ki is a measure of affinity in units of concentration, obtained from inhibition or displacement. For the compound `O=C(c1ccc(OCCF)cc1)C1CCN(C2Cc3ccccc3CC2O)CC1` (racemic) [(±)-5, (4-(2-fluoroethoxy)phenyl)(1-(3-hydroxy-1,2,3,4-tetrahydronaphthalen-2-yl)piperidin-4-yl)methanone], the inhibition constant (Ki) on human VAChT [1] (ref [20]) was 38 ± 3.8 nM; on σ1 receptor [3] (ref [20]), 2120 ± 50 nM; on σ2 receptor [4] (ref [20]) it was 1860 ± 140 nM. Besides, in the assay on σ1 receptor [2] (ref [20]), the σ1/VAChT is given as 56. Moreover, the σ2/VAChT in the assay with σ2 receptor [5] (ref [20]) is listed as 49.

As to `O=C(c1ccc(OCCF)nc1)C1CCN(C2Cc3ccccc3CC2O)CC1` (racemic) [(±)-6, (6-(2-fluoroethoxy)pyridin-3-yl)(1-(3-hydroxy-1,2,3,4-tetrahydronaphthalen-2-yl)piperidin-4-yl)methanone], the inhibition constant Ki was 1.74 ± 0.32 nM at human VAChT [1] (ref [23]), 13.2 ± 0.2 nM at σ1 receptor [3] (ref [23]) and 1890 ± 240 nM on σ2 receptor [4] (ref [23]). In addition, in the assay on σ1 receptor [2] (ref [23]), the σ1/VAChT is given as 8. Moreover, the σ2/VAChT with σ2 receptor [5] (ref [23]) is 1086.

With `O=C(c1ccc(NCCF)cc1)C1CCN(C2Cc3ccccc3CC2O)CC1` (racemic) [(±)-7, (4-((2-Fluoroethyl)amino)phenyl)(1-(3-hydroxy-1,2,3,4-tetrahydronaphthalen-2-yl)piperidin-4-yl)methanone], the Ki on human VAChT [6] came to 2.68 ± 0.23 nM.
